From ChEMBL document CHEMBL5058577, “EUbOPEN Chemogenomics Library 2 (Multiplex)” (2022)
“And” between values parts separate entries of the source, which are not always exact repeats. Equal entries are not always repeated.

Columns and labels:
Format in all cases: toxicity, cell-based
[1] = tested on: Fibroblast; experiment: Multiplex assay against human fibroblast; settings: 10 µM, compound concentration 10 uM
How it was run: (§1)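 Tubulin, mitochondrial-mass and membrane-permeability phenotypes are per cents of healthy-nucleus cells. Cells were gated by CellPathfinder machine learning into Hoechst high-intensity objects or normal cells, normal cells into healthy, pyknosed or fragmented nuclei, and pyknosed cells into mitotic or apoptotic. Before that, live cells stained at seeding with Hoechst33342, BioTracker Green Microtubule Cytoskeleton Dye, MitoTracker Red and Annexin V Alexa Fluor 680 were imaged on a CQ1 microscope at 37°C and 5% CO2 after compound addition.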

[2] = tested on: HEK-293T; experiment: Multiplex assay against HEK293T; settings: human, 10 µM, compound concentration 10 uM; how it was run: as §1
[3] = tested on: U2OS; experiment: Multiplex assay against U2OS; settings: human, 10 µM, compound concentration 10 uM; how it was run: as §1

CCC(=O)N1CCN(c2ccc(-n3c(=O)ccc4cnc5ccc(-c6cnc7ccccc7c6)cc5c43)cc2C(F)(F)F)CC1 [TORIN1]
Population Healthy Nuclei (%) ([1]; 12 h, replicate 1): 60% and 61%
Population Mitotic Cells (%) ([1]; 12 h, replicate 1): 72% and 76%
Population Normal (%) ([1]; 12 h, replicate 1): 94% and 95%
Population Tubulin-Different-Phenotype (%) ([1]; 12 h, replicate 1): 62% and 53%
Total Cell Count ([1]; 12 h, replicate 1): 155 and 135
Population Healthy Nuclei (%) ([1]; 12 h, replicate 2): 44%
Population Mitotic Cells (%) ([1]; 12 h, replicate 2): 65% and 66%
Population Normal (%) ([1]; 12 h, replicate 2): 90%
Population Tubulin-Different-Phenotype (%) ([1]; 12 h, replicate 2): 64%
Total Cell Count ([1]; 12 h, replicate 2): 131 and 150
Population Healthy Nuclei (%) ([1]; 24 h, replicate 1): 64%
Population Mitotic Cells (%) ([1]; 24 h, replicate 1): 66% and 50%
Population Normal (%) ([1]; 24 h, replicate 1): 96% and 94%
Population Tubulin-Different-Phenotype (%) ([1]; 24 h, replicate 1): 62% and 48%
Total Cell Count ([1]; 24 h, replicate 1): 137 and 135
Population Healthy Nuclei (%) ([1]; 24 h, replicate 2): 57% and 45%
Population Mitotic Cells (%) ([1]; 24 h, replicate 2): 56% and 77%
Population Normal (%) ([1]; 24 h, replicate 2): 93% and 95%
Population Tubulin-Different-Phenotype (%) ([1]; 24 h, replicate 2): 59% and 60%
Total Cell Count ([1]; 24 h, replicate 2): 128 and 150
Population Healthy Nuclei (%) ([1]; 48 h, replicate 1): 72% and 71%
Population Mitotic Cells (%) ([1]; 48 h, replicate 1): 50%
Population Normal (%) ([1]; 48 h, replicate 1): 96% and 97%
Population Tubulin-Different-Phenotype (%) ([1]; 48 h, replicate 1): 67% and 54%
Total Cell Count ([1]; 48 h, replicate 1): 127 and 124
Population Healthy Nuclei (%) ([1]; 48 h, replicate 2): 62% and 46%
Population Mitotic Cells (%) ([1]; 48 h, replicate 2): 46%
Population Normal (%) ([1]; 48 h, replicate 2): 95% and 98%
Population Tubulin-Different-Phenotype (%) ([1]; 48 h, replicate 2): 61% and 77%
Total Cell Count ([1]; 48 h, replicate 2): 136 and 147
Population Apoptotic (%) ([2]; 12 h, replicate 1): 71% and 67%
Population Healthy Nuclei (%) ([2]; 12 h, replicate 1): 76% and 71%
Population Membrane Permeable-Phenotype (%) ([2]; 12 h, replicate 1): 0%
Population Mitochondria Different-Phenotype (%) ([2]; 12 h, replicate 1): 78% and 76%
Population Normal (%) ([2]; 12 h, replicate 1): 88%
Population Tubulin-Different-Phenotype (%) ([2]; 12 h, replicate 1): 40%
Total Cell Count ([2]; 12 h, replicate 1): 373 and 299
Population Apoptotic (%) ([2]; 12 h, replicate 2): 51% and 57%
Population Healthy Nuclei (%) ([2]; 12 h, replicate 2): 79%
Population Mitochondria Different-Phenotype (%) ([2]; 12 h, replicate 2): 87%
Population Mitotic Cells (%) ([2]; 12 h, replicate 2): 48% and 42%
Population Normal (%) ([2]; 12 h, replicate 2): 92%
Population Tubulin-Different-Phenotype (%) ([2]; 12 h, replicate 2): 37%
Total Cell Count ([2]; 12 h, replicate 2): 266 and 321
Population Apoptotic (%) ([2]; 24 h, replicate 1): 45%
Population Healthy Nuclei (%) ([2]; 24 h, replicate 1): 75% and 74%
Population Membrane Permeable-Phenotype (%) ([2]; 24 h, replicate 1): 0%
Population Mitochondria Different-Phenotype (%) ([2]; 24 h, replicate 1): 75% and 81%
Population Mitotic Cells (%) ([2]; 24 h, replicate 1): 46% and 54%
Population Normal (%) ([2]; 24 h, replicate 1): 86% and 90%
Population Tubulin-Different-Phenotype (%) ([2]; 24 h, replicate 1): 43% and 44%
Total Cell Count ([2]; 24 h, replicate 1): 337 and 289
Population Apoptotic (%) ([2]; 24 h, replicate 2): 44% and 58%
Population Mitochondria Different-Phenotype (%) ([2]; 24 h, replicate 2): 82% and 86%
Population Mitotic Cells (%) ([2]; 24 h, replicate 2): 55% and 41%
Population Normal (%) ([2]; 24 h, replicate 2): 77% and 71%
Population Tubulin-Different-Phenotype (%) ([2]; 24 h, replicate 2): 33% and 57%
Total Cell Count ([2]; 24 h, replicate 2): 225 and 283
Population Apoptotic (%) ([2]; 48 h, replicate 1): 56% and 69%
Population Healthy Nuclei (%) ([2]; 48 h, replicate 1): 70% and 72%
Population Membrane Permeable-Phenotype (%) ([2]; 48 h, replicate 1): 0%
Population Mitochondria Different-Phenotype (%) ([2]; 48 h, replicate 1): 77% and 75%
Population Mitotic Cells (%) ([2]; 48 h, replicate 1): 43%
Population Normal (%) ([2]; 48 h, replicate 1): 73% and 80%
Population Tubulin-Different-Phenotype (%) ([2]; 48 h, replicate 1): 47% and 35%
Total Cell Count ([2]; 48 h, replicate 1): 292 and 275
Population Apoptotic (%) ([2]; 48 h, replicate 2): 68% and 58%
Population Healthy Nuclei (%) ([2]; 48 h, replicate 2): 56%
Population Membrane Permeable-Phenotype (%) ([2]; 48 h, replicate 2): 1%
Population Mitochondria Different-Phenotype (%) ([2]; 48 h, replicate 2): 80% and 82%
Population Mitotic Cells (%) ([2]; 48 h, replicate 2): 41%
Population Normal (%) ([2]; 48 h, replicate 2): 38% and 36%
Population Tubulin-Different-Phenotype (%) ([2]; 48 h, replicate 2): 37% and 58%
Total Cell Count ([2]; 48 h, replicate 2): 235 and 234
Population Apoptotic (%) ([3]; 12 h, replicate 1): 68% and 85%
Population Healthy Nuclei (%) ([3]; 12 h, replicate 1): 55%
Population Normal (%) ([3]; 12 h, replicate 1): 98% and 96%
Total Cell Count ([3]; 12 h, replicate 1): 288 and 258
Population Apoptotic (%) ([3]; 12 h, replicate 2): 76% and 92%
Population Healthy Nuclei (%) ([3]; 12 h, replicate 2): 71% and 61%
Total Cell Count ([3]; 12 h, replicate 2): 109 and 101
Population Apoptotic (%) ([3]; 24 h, replicate 1): 77% and 84%
Population Healthy Nuclei (%) ([3]; 24 h, replicate 1): 54% and 55%
Population Normal (%) ([3]; 24 h, replicate 1): 98% and 96%
Total Cell Count ([3]; 24 h, replicate 1): 287 and 256
Population Apoptotic (%) ([3]; 24 h, replicate 2): 73% and 83%
Population Healthy Nuclei (%) ([3]; 24 h, replicate 2): 72%
Population Normal (%) ([3]; 24 h, replicate 2): 97%
Total Cell Count ([3]; 24 h, replicate 2): 115 and 106
Population Apoptotic (%) ([3]; 48 h, replicate 1): 78% and 72%
Population Healthy Nuclei (%) ([3]; 48 h, replicate 1): 44% and 39%
Population Normal (%) ([3]; 48 h, replicate 1): 93% and 97%
Total Cell Count ([3]; 48 h, replicate 1): 300 and 270
Population Apoptotic (%) ([3]; 48 h, replicate 2): 82% and 81%
Total Cell Count ([3]; 48 h, replicate 2): 147 and 123
